Screens deposited in PubChem BioAssay by The Scripps Research Institute Molecular Screening Center.
NPY-Y2 antag: NPY-Y2 receptor antagonists, primary screen, cell-based; Neuropeptide Y receptor type 2 (Homo sapiens), P49146; NPY-Y2 expressing cells, antagonist mode; inhibition, % at 2.7 µM; 0.99% of 140,000 active;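 also: 0% = vehicle with agonist challenge and 100% = reference antagonist with challenge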
Target sequence (P49146 whole entry, looked up): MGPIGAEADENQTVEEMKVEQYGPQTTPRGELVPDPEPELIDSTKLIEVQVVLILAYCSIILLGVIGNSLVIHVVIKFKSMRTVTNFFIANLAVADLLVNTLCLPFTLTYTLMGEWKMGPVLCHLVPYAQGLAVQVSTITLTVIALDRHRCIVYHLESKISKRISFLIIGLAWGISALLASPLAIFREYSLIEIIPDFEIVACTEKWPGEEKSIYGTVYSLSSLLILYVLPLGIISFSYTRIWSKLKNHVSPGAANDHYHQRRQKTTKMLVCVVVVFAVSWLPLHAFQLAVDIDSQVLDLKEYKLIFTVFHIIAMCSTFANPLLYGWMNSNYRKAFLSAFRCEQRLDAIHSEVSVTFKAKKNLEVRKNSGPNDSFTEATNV
NPY Y1 blocker: NPY-Y1 receptor antagonists, primary screen, cell-based; Neuropeptide Y receptor type 1 (Homo sapiens), P25929; HEK293-CNG Y1 cells, membrane potential fluorescence; NPY at EC95, then isoproterenol; inhibition, % at 3.6 µM; 1% of 200,000 active; AID 1040, 2008;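 active = inhibition above the campaign mean inhibition of all tested compounds plus 3 SD, cut at about 20% in these data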;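 also: 0% = DMSO wells given NPY plus isoproterenol and 100% = isoproterenol alone without NPY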
Target sequence (P25929 whole entry, looked up): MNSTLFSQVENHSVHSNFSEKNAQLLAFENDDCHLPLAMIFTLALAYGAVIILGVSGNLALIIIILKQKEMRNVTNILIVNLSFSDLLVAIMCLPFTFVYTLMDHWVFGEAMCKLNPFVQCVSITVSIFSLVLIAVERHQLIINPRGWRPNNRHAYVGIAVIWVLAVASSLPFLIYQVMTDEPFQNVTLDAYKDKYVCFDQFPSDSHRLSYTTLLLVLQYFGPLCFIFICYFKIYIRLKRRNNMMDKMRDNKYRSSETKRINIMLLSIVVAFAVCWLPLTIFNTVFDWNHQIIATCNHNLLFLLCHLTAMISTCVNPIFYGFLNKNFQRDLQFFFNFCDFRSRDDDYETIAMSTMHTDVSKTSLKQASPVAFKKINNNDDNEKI
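Benchmarks – high control isoproterenol alone, low control NPY with isoproterenol · Material – HEK293 Y1/CNG channel cell line · Times – dye 3 h, compound 60 min room temperature, stimulation 45 min · Probe or stimulus – NPY (25 nM), isoproterenol (1 µM), Ro 20-1724 (25 µM) · Evaluation – % inhibition of NPY effect · Signal – fluorescence, membrane potential probe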
NPY-Y1 PAM-ag: NPY-Y1 receptor potentiators or agonists, primary screen, cell-based; NPY-Y1 expressing cells, potentiator/agonist activation; activation, % at 3.6 µM; 0.37% of 220,000 active; AID 1304, 2008; in the data active = activation above about 33%, passing the limit was not always enough;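 also: cells stimulated with NPY at EC10 then isoproterenol at EC100; 0% = low agonist plus stimulus and 100% = saturating agonist plus stimulus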
NPY2 pot ag: NPY-Y2 potentiators or agonists, primary screen, cell-based; Neuropeptide Y receptor type 2 (Homo sapiens), P49146; cells expressing NPY-Y2, potentiator/agonist read-out; activation, % at 3.6 µM; 0.45% of 220,000 active; AID 1359, 2008; in the data active = activation above about 27%;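 also: cells stimulated with NPY near EC25 plus isoproterenol at EC100; 0% = vehicle plus submaximal agonist and 100% = vehicle plus saturating agonist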
NPY1 antag conf: NPY-Y1 receptor antagonists, retest of hits, confirmation, HEK293-CNG cells, membrane potential fluorescence, triplicate; 21% of 1,200 active; cAMP; NPY challenge against isoproterenol-raised cAMP; inhibition, % at 3.6 µM; shares compounds with NPY Y1 blocker; in the data active = inhibition above about 20%;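 also: 0% = vehicle with agonist plus stimulus and 100% = stimulus alone without agonist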
NPY-Y2 antag ct: NPY-Y2 receptor antagonists, selectivity check, confirmation, counter-screen for NPY-Y1 antagonist project, HEK293-CNG cells, membrane potential fluorescence, triplicate; inhibition, % at 3.6 µM; 28% of 1,200 active; AID 1255, 2008; shares compounds with NPY Y1 blocker; antagonism; cells given NPY, then isoproterenol;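 also: 0% = DMSO with agonist challenge and 100% = reference antagonist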
NPY-Y1 pot conf: NPY-Y1 potentiators or agonists, confirmation, cell-based; shares compounds with NPY-Y1 PAM-ag; cell-based NPY-Y1 potentiator/agonist assay; activation, % at 3.6 µM; 20% of 280 active; in the data active = activation above about 45%;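 also: cells challenged with NPY at its EC10 plus isoproterenol stimulus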
NPY-Y2 counter: NPY-Y2 potentiators or agonists, counter-screen for NPY-Y1 potentiator project, cell-based, fluorescence; shares compounds with NPY-Y1 PAM-ag; HEK293-CNG cells, membrane-potential fluorescence (FLIPR), 1536-well; activation, % at 3.6 µM; 20% of 280 active; in the data active = activation above about 33%
NPY-Y1 agonist: NPY-Y1 direct agonists without NPY, confirmation, counter-screen for NPY-Y1 potentiator project, cell-based, fluorescence; shares compounds with NPY-Y1 PAM-ag; HEK293 Y1-CNGC, membrane potential fluorescence, agonist mode; activation, % at 3.6 µM; 50% of 280 active; AID 1697, 2009;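 active = percent activation above the mean of DMSO-only control wells plus 3 SD of those wells, cut at about 18% in these data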;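 also: cells challenged with isoproterenol plus Ro 20-1724 with no NPY in test wells; Y1 agonism lowers isoproterenol-driven cAMP and reduces probe fluorescence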
NPY-Y2 agonist: NPY-Y2 direct agonists without NPY, counter-screen for NPY-Y1 potentiator project, cell-based, fluorescence. shares compounds with NPY-Y1 PAM-ag. HEK293 Y2-CNGC, membrane potential fluorescence, agonist mode. activation, % at 3.6 µM. 67% of 280 active;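 active = activation above the solvent-only control wells' mean plus 3 SD, cut at about 11% in these data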;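 also: 0% = DMSO with isoproterenol and 100% = 40 nM NPY maximal response; agonism lowers cAMP so well fluorescence drops in active wells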
CNGC counter: CNGC cAMP sensor activity inhibitors, counter-screen for NPY-Y1 potentiator/agonist project, cell-based, HEK293-CNG parental, membrane potential fluorescence, Y1 set. shares compounds with NPY-Y1 PAM-ag. isoproterenol cAMP. inhibition, % at 3.6 µM. 42% of 280 active;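 active = inhibition above the mean of stimulated solvent-only control wells plus 3 SD, cut at about 22% in these data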;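 also: 0% = isoproterenol-stimulated DMSO wells and 100% = unstimulated DMSO wells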
Active calls of the source: *; . = no result given; ! = not confirmed by another sample. Most compounds without a hit are left out; they make up all but 1.8% or so of the library. Rule as the data show it, unless noted: active = inhibition above about 17%; inactive = the rest.

SMILES | NPY-Y2 antag | NPY Y1 blocker | NPY-Y1 PAM-ag | NPY2 pot ag | NPY1 antag conf | NPY-Y2 antag ct | others
CC(C)c1nnc(SCC(=O)NCc2ccco2)n1C | 1 | -4 | 12 | -1 | . | .
c1ccc(-c2nc(Sc3ncnc4c3cnn4-c3ccccc3)n[nH]2)cc1 | 6 | 26* | -51 | -33 | 7 | 9
CN1C=CC=C/C1=C1\SC(=S)N(c2ccccc2)C1=O | 0 | -3 | -8 | 11 | . | .
CC1=CC(C)(C)N(C(=O)CNC2CCCCC2)c2cc(C)ccc21 | . | 25* | -2 | -5 | 21* | 7
O=[N+]([O-])c1ccc(N2CCN(S(=O)(=O)c3ccccc3)CC2)c2cccnc12 | . | -4 | 10 | -4 | . | .
COc1ccc(C2c3[nH]c4ccccc4c3CCN2CCCn2cccn2)c(C)c1C (stereo unspecified) | . | 36* | -15 | -17 | 19 | 20*
N=c1c2c(-c3ccccc3)c(-c3ccccc3)n(Cc3ccco3)c2ncn1CCCN1CCOCC1 | . | 56* | -36 | -8 | 44* | 39*
CN(Cc1ccccc1)CC(O)COc1ccc(CNCc2ccc(Cl)s2)cc1 (stereo unspecified) | . | 29* | -34 | -24 | 20* | 30*
Cc1ccccc1OCC(O)CN1CCN(CC(O)COc2ccccc2C)CC1 (stereo unspecified) | . | -5 | 40* | 23 | . | . | NPY-Y1 pot conf=18;NPY-Y2 counter=19;NPY-Y1 agonist=31*;NPY-Y2 agonist=16*;CNGC counter=0
CC(C)C(NC(=O)C(NC(=O)C1OC2OC(C)(C)OC2C2OC(C)(C)OC12)C(C)C)C(=O)O (stereo unspecified) | . | -2 | 12 | 4 | . | .
COC(=O)c1sc(-c2ccc(C(C)(C)C)cc2)cc1NC(=O)c1ccccc1C(=O)O | . | . | 63* | 20 | . | . | NPY-Y1 pot conf=46*;NPY-Y2 counter=31;NPY-Y1 agonist=39*;NPY-Y2 agonist=12*;CNGC counter=24*
COc1ccc(C)cc1NC(=S)NNC(=O)c1c(Br)cnn1C | . | -6 | 3 | -14 | . | .
CCCNC(=O)C1CCN(S(=O)(=O)c2cccs2)CC1 | . | 0 | 21 | 10 | . | .
COc1ccc([N+](=O)[O-])cc1N/C(=N/S(=O)(=O)c1ccccc1)c1ccccc1 | . | 6 | -31 | 4 | . | .
CCOC(=O)c1c(NC(=O)c2nn(C)cc2[N+](=O)[O-])sc(C)c1C | . | 1 | -8 | -5 | . | .
CNS(=O)(=O)c1ccc(C(C)(C)C)cc1 | . | -1 | 10 | -2 | . | .
CCOc1ccc(/C=N/Nc2cc(=O)n(C)c(=O)n2C)cc1 | 1 | 2 | -8 | -5 | . | .
O=C(COC(=O)CCC(=O)c1ccc(Cl)cc1)NCc1ccco1 | . | 22* | -24 | -23 | 5 | 4
S=c1nc(SCc2ccccc2)[nH]c2ccccc12 | . | 11 | -17 | -10 | . | .
COc1cc2c(cc1NC(=O)c1ccccc1F)CCCC2 | 10 | 11 | -49 | -12 | . | .
Nc1ccccc1S(=O)(=O)C(F)F | . | . | -13 | -15 | . | .
Cc1nc(SCC(=O)NCc2ccc3c(c2)OCO3)c(C#N)c2c1CCCC2 | 13 | 21* | -26 | 1 | 4 | 10
CC1CCC(C(C)C)C(OCC(O)CN2CCCC(C)C2)C1 (stereo unspecified) | . | 28* | 47* | 12 | 27* | 21* | NPY-Y1 pot conf=5;NPY-Y2 counter=5;NPY-Y1 agonist=8;NPY-Y2 agonist=14*;CNGC counter=-13
C=CCn1c(SCC(=O)Nc2sccc2C(N)=O)nc2ccc(Cl)cc2c1=O | -2 | -5 | 38* | 13 | . | . | NPY-Y1 pot conf=23;NPY-Y2 counter=18;NPY-Y1 agonist=2;NPY-Y2 agonist=19*;CNGC counter=9
COc1ccc2oc(=O)c(C(=O)C[n+]3cccc(C)c3)cc2c1 | . | 0 | -1 | 1 | . | .
SMILES | NPY-Y2 antag | NPY Y1 blocker | NPY-Y1 PAM-ag | NPY2 pot ag | NPY1 antag conf | NPY-Y2 antag ct | others
Cc1ccccc1NC(=O)C1CCCN(S(=O)(=O)c2cccc3cccnc23)C1 (stereo unspecified) | 0 | 96* | 8 | -9 | 2 | 3
CC(=O)OC1COC(OC2C(O)C(C)OC(OC3C(OC4CCC5(C)C(CCC6(C)C5CC=C5C7CC(C)(C)CCC7(C(=O)O)CCC56C)C4(C)CO)OCC(O)C3O)C2O)C(O)C1OC(C)=O (stereo unspecified) | . | 23* | 60* | 7 | 22* | 12 | NPY-Y1 pot conf=83*;NPY-Y2 counter=68*;NPY-Y1 agonist=58*;NPY-Y2 agonist=62*;CNGC counter=47*
CCC1(C(=O)c2ccccc2)C(c2ccc([N+](=O)[O-])cc2)C1(C(=O)OC)C(=O)OC (stereo unspecified) | 9 | 22* | -34 | -8 | 7 | 4
Cc1nc(C)c(C(=O)O)c(-c2cccs2)c1C(=O)O | . | . | -18 | -15 | . | .
Cc1cc(Cl)c(OCCOCCN2CCCC(C)C2)c(Br)c1 (stereo unspecified) | . | 23* | -23 | -28 | 5 | 11
O=C(COc1ccc(S(=O)(=O)NC2CCCCC2)cc1Cl)N1CCN(c2ccccc2)CC1 | -4 | -5 | 41* | 15 | . | . | NPY-Y1 pot conf=8;NPY-Y2 counter=8;NPY-Y1 agonist=-1;NPY-Y2 agonist=9;CNGC counter=13
O=C(CSc1nc2ccccc2s1)N/N=C/c1cc([N+](=O)[O-])ccc1O | . | . | -12 | -30 | . | .
ClC(/C=N/n1cnnc1)=C/c1ccccc1 | . | . | 19 | 8 | . | .
c1ccc(CSc2ccc(-c3ccccn3)nn2)nc1 | . | 5 | 18 | -3 | . | .
CC(C)c1ccc2[nH]c(O)c(N=NC(=O)c3cccc(S(=O)(=O)Nc4cccc(Cl)c4)c3)c2c1 | . | . | 50* | -8 | . | . | NPY-Y1 pot conf=29;NPY-Y2 counter=23;NPY-Y1 agonist=24*;NPY-Y2 agonist=28*;CNGC counter=20
CC(C)N(Cc1ccccc1)CC(O)COc1ccc(S(=O)(=O)N2CCOCC2)cc1Cl (stereo unspecified) | . | -2 | 15 | 10 | . | .
